ChEMBL document CHEMBL4145672, “Structural Characterization of Terpenoids from Abies holophylla Using Computational and Statistical Methods and Their Biological Activities” (J Nat Prod, 2018)

Experiments:
BV-2 = test: Antiinflammatory activity in mouse BV2 cells assessed as inhibition of LPS-induced nitric oxide production measured after 24 hrs by Griess assay; format: functional, cell-based; details: BV-2, 24 h
Summary of the method: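 Murine microglial BV2 cells were seeded at 4 × 10^4 cells/well and exposed to a range of compound concentrations. LPS (100 ng/mL) was added and cells were incubated 24 h. Nitrite in the medium was reacted 10 min with Griess reagent (0.1% N-1-naphthylethylenediamine dihydrochloride, 1% sulfanilamide in 5% phosphoric acid), read at 570 nm and quantified against a sodium nitrite standard curve. IC50 values are reported.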

[1] = Cytotoxicity against mouse BV2 cells assessed as cell viability at 20 uM measured after 24 hrs by MTT assay relative to control; format: cell-based, BV-2; details: read-out: Activity
Summary of the method: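 BV2 cells under the NO assay conditions (LPS 100 ng/mL, 24 h) were given 20 μM of each compound, with some data collected at 5 μM. Viability was measured by MTT and expressed as percent. Values are means ± SD of three independent experiments.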

HCT-15 = test: Cytotoxicity against human HCT15 cells assessed as cell growth inhibition measured after 48 hrs by sulforhodamine B assay; format: functional, cell-based; details: HCT-15, 48 h
Summary of the method: (§1)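 The SRB assay was run on ATCC-derived human tumor lines maintained at the Korea Research Institute of Chemical Technology. Read-out was cell growth. IC50 is the concentration giving 50% growth inhibition. Cisplatin served as positive control.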

A549 = test: Cytotoxicity against human A549 cells assessed as cell growth inhibition measured after 48 hrs by sulforhodamine B assay; format: functional, cell-based; details: A549, 48 h; summary of the method: as §1
[2] = Cytotoxicity against rat C6 cells assessed as cell viability at 20 uM measured after 24 hrs by MTT assay relative to control; format: cell-based; details: read-out: Activity
Summary of the method: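 Rat C6 glioma cells were seeded at 1 × 10^5 cells/well. After 24 h they were switched to serum-free DMEM containing 20 μM compound for another 24 h. Viability was determined by MTT as percent of untreated control, some data at 5 μM. Values are means ± SD of three independent experiments.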

SK-MEL-2 = test: Cytotoxicity against human SK-MEL-2 cells assessed as cell growth inhibition measured after 48 hrs by sulforhodamine B assay; format: functional, cell-based; details: SK-MEL-2, 48 h; summary of the method: as §1
[3] = Cytotoxicity against rat C6 cells assessed as cell viability at 5 uM measured after 24 hrs by MTT assay relative to control; format: cell-based; details: read-out: Activity
Summary of the method: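 C6 glioma cells were seeded at 1 × 10^5 cells/well, grown 24 h, then switched to serum-free DMEM with compound (5 μM here) for another 24 h. Viability was read by MTT as % of untreated cells. Values are means ± SD of three independent experiments.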

C6 [4] = test: Neuroprotective activity in rat C6 cells assessed as induction of nerve growth factor secretion at 20 uM measured after 24 hrs by ELISA relative to control; format: functional
Summary of the method: (§2)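 Rat C6 glioma cells were seeded at 1 × 10^5 cells/well. After 24 h they were switched to serum-free DMEM and treated with compound (20 μM, some at 5 μM) for 24 h. NGF secreted into the conditioned medium was quantified by ELISA and expressed as percent of untreated control (100%). Values are means ± SD of three independent experiments.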

C6 [5] = test: Neuroprotective activity in rat C6 cells assessed as induction of nerve growth factor secretion at 5 uM measured after 24 hrs by ELISA relative to control; format: functional; summary of the method: as §2
[6] = Cytotoxicity against mouse BV2 cells assessed as cell viability at 5 uM measured after 24 hrs by MTT assay relative to control; format: cell-based, BV-2; details: read-out: Activity
Summary of the method: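 BV2 murine microglia were seeded at 4 × 10^4 cells/well, exposed to compound (5 μM here), and stimulated with LPS 100 ng/mL for 24 h. Viability was read by MTT and expressed as % of control. Values are means ± SD of three independent experiments.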

SK-OV-3 = test: Cytotoxicity against human SKOV3 cells assessed as cell growth inhibition measured after 48 hrs by sulforhodamine B assay; format: functional, cell-based; details: SK-OV-3, 48 h; summary of the method: as §1

SMILES	IC50 (BV-2) [µM]	viability at 24 h, 20 µM [1] [%]	IC50 (HCT-15) [µM]	IC50 (A549) [µM]	viability at 24 h, 20 µM [2] [%]	IC50 (SK-MEL-2) [µM]	viability at 24 h, 5 µM [3] [%]	Activity (C6 [4]) [%]	Activity (C6 [5]) [%]	viability at 24 h, 5 µM [6] [%]	IC50 (SK-OV-3) [µM]
CC1=CC(O)(C[C@@H](C)[C@]2(C)CC=C3C4=CC[C@H]5C(C)(C)[C@H](O)CC[C@]5(C)[C@@H]4CC[C@]32C)OC1=O (stereo not given in full)	4	9.7	> 10	> 10	56.7	4.2	108	121.7	158.1	154	> 10
CC1(C)O[C@H]2C[C@H]3C(=C[C@]21O)CC[C@@H]1[C@]3(C)CCC[C@@]1(C)C(=O)O					99			136.9			
C=C(C)[C@@H]1CC=C2[C@@H](CC=C3[C@@]2(C)CC[C@@]3(C)[C@H](C)C[C@@H]2C[C@@H](C)C(=O)O2)[C@@]1(C)CCC(=O)OC	39.7	86.8	2.3	2.4		1.7					6.2
C=C(CC(=O)C[C@@H](C)[C@]1(C)CCC(=C)[C@]12CC[C@@H]1C2=CC[C@@H](C(=C)C)[C@]1(C)CCC(=O)O)C(=O)O					112			173.3			
C=C(C)[C@@H]1C=CC2=C3CC[C@@](C)([C@H](C)CC(=O)C[C@@H](C)C(=O)O)[C@]3(C)CC[C@H]2[C@@]1(C)CCC(=O)O					110			146.1			
C=C(C)[C@@H]1CC=C2[C@@H](CC[C@]23C(=C)CC[C@@]3(C)[C@H](C)CC(=O)/C=C(\C)C(=O)O)[C@@]1(C)CCC(=O)O	19.1	136			104			195.1			
C/C(=C\CO)[C@H](O)C[C@@H]1[C@@]2(C)CCCC(C)(C)[C@@H]2CC[C@@]1(C)O					104			127.9			
C/C(=C\C(=O)C[C@@H](C)[C@H]1CC[C@@]2(C)C3=CC[C@H]4C(C)(C)C(=O)CC[C@]4(C)[C@@H]3CC[C@]12C)C(=O)O	10.5	19.4	> 10	8.7	62.2	3.2		153.9			7.7
C[C@@H]1C[C@]2(C[C@@H](C)[C@]3(CC[C@@]4(C)[C@@H]5CC[C@H]6C(C)(C)[C@H](O)CC[C@@]67C[C@@]57CC[C@@]43C)O2)OC1=O			> 10	> 10	107	8.5		149.3			> 10
C/C(=C\CC[C@@H](C)[C@H]1CC[C@@]2(C)[C@@H]3CC[C@H]4C(C)(C)[C@@H](O)CC[C@@]45C[C@@]35CC[C@]12C)C(=O)O [MANGIFEROLIC ACID]	12.8	35.2			79.3			128.6			
C/C(=C\CC[C@@H](C)[C@H]1CC[C@@]2(C)[C@@H]3CC[C@H]4C(C)(C)C(=O)CC[C@@]45C[C@@]35CC[C@]12C)C(=O)O [MANGIFERONIC ACID]	9	21									
CCCCC/C=C/C(=O)CCc1ccc(O)c(OC)c1 [SHOGAOL]					110			158.2			
CNC(=N)NCCC[C@H](N)C(=O)O [TILARGININE]		105									

More lines, main results first:

IC50 (BV-2) [µM]	SMILES	viability at 24 h, 20 µM [1] [%]	IC50 (HCT-15) [µM]	IC50 (A549) [µM]	viability at 24 h, 20 µM [2] [%]	IC50 (SK-MEL-2) [µM]	viability at 24 h, 5 µM [3] [%]	Activity (C6 [4]) [%]	Activity (C6 [5]) [%]	viability at 24 h, 5 µM [6] [%]	IC50 (SK-OV-3) [µM]
18.1	C[C@]12CCC[C@@](C)(C(=O)O)[C@@H]1CCC1=CC(=O)CC[C@@H]12	124									
20.3	CC1(C)CCC[C@]2(C)[C@H]3CC(=O)O[C@]3(C)CC[C@@H]12	131									
19.5	C/C(=C\CO)[C@@H](O)C[C@@H]1[C@@]2(C)CCCC(C)(C)[C@@H]2CC[C@@]1(C)O	122			99.8			125.7			
15	C=C(CC(=O)C[C@@H](C)[C@H]1CC[C@@]2(C)C3=CC[C@H]4C(C)(C)C(=O)CC[C@]4(C)[C@@H]3CC[C@]12C)C(=O)O	125			98.5			178.9			
10.3	C/C(=C\C(=O)C[C@@H](C)[C@@H]1CC=C2C3=CC[C@H]4C(C)(C)[C@H](O)CC[C@]4(C)[C@@H]3CC[C@]21C)C(=O)O	9.9	> 10	> 10	85.7	7.2		156			> 10
29.8	C/C(=C\[C@H](O)C[C@@H](C)[C@H]1CC[C@@]2(C)C3=CC[C@H]4C(C)(C)C(=O)CC[C@]4(C)[C@@H]3CC[C@]12C)C(=O)O	125	> 10	> 10	111	8.8		140.9			> 10
10.2	CC1=CC(O)(C[C@@H](C)[C@H]2CC[C@@]3(C)C4=CC[C@H]5C(C)(C)C(=O)CC[C@]5(C)[C@@H]4CC[C@]23C)OC1=O (stereo not given in full)	15.9	> 10	9.4		4.1					> 10
9.8	CC(=O)/C=C/C1[C@](C)(O)CC[C@H]2C(C)(C)CCC[C@]12C (stereo not given in full)	114									
42.2	C=C[C@@](C)(O)[C@H]1C[C@@H]2[C@@]3(C)CCCC(C)(C)[C@@H]3CC[C@@]2(C)O1	118									
25	C=C[C@@]1(C)O[C@]2(C)CC[C@H]3C(C)(C)CCC[C@]3(C)[C@H]2C[C@H]1O	112									
17.3	C=C(C)[C@@H]1CC=C2[C@@H](CC[C@]3(C)[C@@H]([C@H](C)C[C@@H]4C[C@@H](C)C(=O)O4)CC[C@@]23C)[C@@]1(C)CCC(=O)OC	123	8.1	> 10		5.5					> 10
13.6	C=C[C@@]1(C)C=C2CC[C@@H]3[C@](C)(CCC[C@@]3(C)C(=O)O)[C@H]2CC1 [PIMARIC ACID]	117									
